# Screening data (PubChem)
# DYRK1A inh: Dyrk1A (rat) kinase inhibition | ADP-Glo luminescence, NFATc1 peptide | inhibition, % at 12.5 µM | 0.43% of 310,000 active; in the data active = inhibition above about 50%
# CAL PDZ FP-1: CAL PDZ (human) peptide binding inhibition; Q9HD26; purified CAL PDZ, TMR-peptide fluorescence polarization, 1 h; inhibition, % at 24.9 µM; 0.92% of 300,000 active; AID 602252;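 active = mean inhibition of at least 30% with at least half of replicates also reaching 30%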
# ALR H2O2 inh: human ALR oxidase inhibition via reduced H2O2; 3.8% of 290,000 active; purified ALR, DTT oxidation, H2O2 HRP-luminol luminescence; inhibition, % (no concentration beside the values); AID 485317;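 active = mean replicate inhibition above about 79%, with every replicate also reaching it, limit read from the data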
# Target sequence (P55789 whole entry, looked up): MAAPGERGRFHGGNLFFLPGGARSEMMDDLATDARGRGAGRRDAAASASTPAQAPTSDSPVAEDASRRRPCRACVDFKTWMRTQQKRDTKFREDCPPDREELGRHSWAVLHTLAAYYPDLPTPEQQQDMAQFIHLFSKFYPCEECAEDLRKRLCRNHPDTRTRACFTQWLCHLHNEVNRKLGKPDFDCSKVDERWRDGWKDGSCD
# Rtt109 Vps75: inhibitors of Candida albicans Rtt109/Vps75 histone acetyltransferase; purified Rtt109/Vps75, ThioGlo CoA-SH fluorescence, 4 h; inhibition, % at 34.9 µM; 0.16% of 330,000 active; Q5AAJ8;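 active = inhibition of at least 50% in every replicate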
# Target sequence (Q5AAJ8 whole entry, looked up): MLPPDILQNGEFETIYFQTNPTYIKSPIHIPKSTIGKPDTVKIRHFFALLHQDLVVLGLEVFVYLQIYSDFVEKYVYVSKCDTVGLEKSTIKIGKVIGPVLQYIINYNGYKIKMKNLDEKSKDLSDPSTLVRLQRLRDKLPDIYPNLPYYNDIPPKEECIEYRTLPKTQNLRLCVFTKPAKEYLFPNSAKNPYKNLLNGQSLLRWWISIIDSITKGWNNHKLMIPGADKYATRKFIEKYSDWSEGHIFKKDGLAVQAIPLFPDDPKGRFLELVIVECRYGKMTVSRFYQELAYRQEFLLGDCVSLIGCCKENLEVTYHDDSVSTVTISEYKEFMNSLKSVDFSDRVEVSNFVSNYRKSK
# CAL PDZ FP-2: human CAL PDZ-peptide interaction inhibition; Q9HD26; purified CAL PDZ, TMR-peptide fluorescence polarization, 1 h; inhibition, % at 20 µM; 0.02% of 330,000 active;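 active = highest replicate inhibition of at least 40%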
#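 material = purified tagged CAL PDZ domain construct (CerCALP) | compound dosing = 20 µM, one dose | times = 1 h at RT | measured by = fluorescence polarization from S- and P-plane intensities, G-factor corrected | read-out = inhibition from polarization loss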
# Hits are given with their value; - = inactive; . = no result shown; + = active, no number. Compounds with a hit are over-represented: about 4.3% of the library has one in this group of screens.
SMILES,DYRK1A inh,CAL PDZ FP-1,ALR H2O2 inh,Rtt109 Vps75,CAL PDZ FP-2
CCc1ccc(NC(=O)C(=O)NCc2ccccn2)cc1,-,-,-,-,-
O=C(Cn1c(=O)oc2cc(S(=O)(=O)N3CCCC3)ccc21)Nc1ccccc1Br,-,61,-,-,-
C=CCOc1ccc(C2C(C(=O)c3ccco3)=C(O)C(=O)N2CCCN(CC)CC)cc1 (centres undefined),-,-,-,-,-
CCOP(=O)(/C(C#N)=C(/O)c1ccccc1)c1ccccc1 (centres undefined),-,123,-,-,-
Cc1nc2ccc(S(=O)(=O)NC(C(=O)NCc3ccc4c(c3)OCO4)C(C)C)cc2s1 (centres undefined),-,.,-,-,-
CCN1C(=O)c2cccc3c(S(=O)(=O)NCc4ccccc4)ccc1c23,.,-,-,-,-
CCC1(O)CCCC2C3CCC4CC(=O)CCC4(C)C3C(=O)CC21C (centres undefined),.,.,.,-,-
Cc1c(C(=O)N(C)C)c2cc(Cl)ccc2n1O,-,-,98,.,-
CCOc1ccccc1N1CCN(CC(=O)Nc2ccccc2C(=O)NC2CC2)CC1,-,.,.,-,-
c1ccc(-c2nc(-c3ccco3)cs2)nc1,.,-,98,-,-
O=C(C=Cc1cccc(O)c1)c1ccccc1O,-,-,.,-,-
CN(C)NC(=S)NC(=O)C12CC3CC(CC(C3)C1)C2,-,-,92,-,-
Cc1ccc(S(=O)(=O)NNC(=S)Nc2ccccc2)cc1,-,-,98.6,-,-
CCOC(=O)COc1coc(CN2CCN(c3ccc(F)cc3)CC2)cc1=O,-,41,-,-,-
CCN1CCN(c2ccc(S(=O)(=O)N3CCOCC3)cc2NC(=O)C2CCC(C(C)(C)C)CC2)CC1 (centres undefined),-,73,.,-,-
COc1ccc(OC)c(S(=O)(=O)Nc2ccc(O)c3ccccc23)c1,-,-,-,-,-
CN1CCN(C(=O)C2CCCN(S(=O)(=O)c3ccc(Cl)cc3)C2)CC1 (centres undefined),-,-,-,-,-
Cc1cc(C(=O)OCC(=O)Nc2c(Cl)cccc2C(F)(F)F)c(C)o1,-,-,-,-,-
CCc1ccc(NC(=O)C2CCC(CNC(=O)[C@@H]3Cc4ccccc4CN3)CC2)cc1 (some centres undefined),-,-,-,-,-
COc1cc(CNCc2ccc(C)cc2)cc(OC)c1OC,-,-,-,51,-
CCC(CC)C(=O)N1CCN(c2ccccc2)CC1,.,-,98.2,-,.
Cc1cc(C(=O)Nc2c(F)cc(F)cc2Br)c(C)o1,-,-,96,-,-
CCCNC(=S)Nc1ccccc1,-,-,90,-,-
COc1cccc(NC(=O)NCCCN2CCN(c3ccc(F)cc3)CC2)c1,-,-,-,-,-
CCCCc1nnc(NC(=O)CSc2nc(=O)cc(N)n2-c2cccc(C)c2)s1,-,-,98.4,-,-
SMILES,DYRK1A inh,CAL PDZ FP-1,ALR H2O2 inh,Rtt109 Vps75,CAL PDZ FP-2
NC1=NN=C(c2ccc3c(c2)OCCO3)CS1,.,-,99,-,-
O=C(COc1ccccc1F)Nc1ccc(S(=O)(=O)Nc2nccs2)cc1,-,-,.,-,-
O=C(CN(C(=O)CNC(=O)c1cccs1)c1ccccc1)NC1CCCCC1,-,-,.,-,-
CCN(CCCNC(=O)CCNC(=O)Cn1cnc2ccccc2c1=O)c1ccccc1,-,-,98.9,-,-
COC(=O)c1ccc(CSc2nc3ccccc3c(=O)n2Cc2ccco2)o1,-,-,94,-,-
CC(=O)c1[nH]c(C)c(C(=O)N2CCCC(Nc3cccc(F)c3)C2)c1C (centres undefined),-,.,75,-,-
O=C(O)c1cc(O)ccc1O,-,-,.,-,-
N=c1sccn1CC(=O)NC(c1ccccc1)c1ccccc1,-,-,-,-,-
COc1ccc(C(=O)c2ccc(CC#N)s2)cc1,.,-,-,-,-
Cc1nnc(SCC(=O)N2CCCC(C(=O)c3ccc(Cl)cc3)C2)o1 (centres undefined),-,38.5,-,-,.
COc1ccc(OC)c2sc(N3CCCCC3)nc12,-,-,-,-,-
CC1CC2=C(C(=O)O1)C(c1ccc(Cl)cc1)Nc1ccccc1N2 (centres undefined),-,-,99,-,-
CN(C)CCOC(=O)c1sc2ccccc2c1Cl,-,84,-,.,-
CCNc1nc(NCC)nc(N/N=C/c2ccc(O)c(O)c2)n1,-,-,98.7,-,-
CN(C)c1ccc(C(CC(=O)c2ccccc2)C2CCCCC2=O)cc1 (centres undefined),-,-,98.1,-,-
COc1ccccc1/C=C/C=N/n1c(-c2ccncc2)n[nH]c1=S,-,-,-,-,-
CC(C)(C)NCC(O)COc1ccccc1C1CCCC1 (centres undefined),-,-,-,-,-
CC(C)CN1CCN(Cc2cn(C)c3ccccc23)CC1CCO (centres undefined),-,-,-,-,-
O=C(O)c1ccc(N/N=C/c2ccc3c(c2)OCO3)cc1,-,-,98.7,-,-
C/C(=C/C(=O)Nc1cccc(F)c1)N1CCCC1,-,-,-,-,-
CCN1CCS/C1=C/C=C/C1=[N+](CC)CCS1,-,-,96.9,-,-
Cn1c(-c2ccc([N+](=O)[O-])cc2)nc2ccccc21,-,-,-,-,-
CCOC(=O)Cc1cc(=O)n2[nH]c(C)c(-c3ccc(Cl)cc3)c2n1,-,-,99,-,-
O=C(NCCc1ccccc1)c1cc(=O)c2ccccc2o1,-,-,-,-,-
CCCOC(=O)Nc1ccc(N2CCCCC2)cc1,-,.,97,-,-
SMILES,DYRK1A inh,CAL PDZ FP-1,ALR H2O2 inh,Rtt109 Vps75,CAL PDZ FP-2
CCCCN1CCc2c([nH]c3c(C)cccc23)C1=O,-,72,-,-,-
CSCC[C@H](N)C(=O)NCC1CCC(C(=O)Nc2ccc3c(c2)OCO3)CC1 (some centres undefined),-,-,-,-,-
O=C(Nc1ccc2snnc2c1)N1CCOCC1,-,-,77,-,-
N/C(=N/OC(=O)c1ccccc1Cl)c1ncc([N+](=O)[O-])s1,-,-,-,-,-
CCCOc1ccc(C(O)(CCN2CCCCC2)c2ccccc2OC)cc1 (centres undefined),-,-,-,-,-
Fc1ccccc1NC(=S)N(CCCN1CCOCC1)Cc1cccnc1,.,-,.,-,-
COC(=O)[C@]1(Cc2ccccc2)N[C@H](CN(C)C(=O)Nc2ccc(Cl)cc2)[C@@H]2C(=O)N(C)C(=O)[C@@H]21,-,-,.,-,-
CC(C)c1ccc(OCC(=O)N(Cc2ccccc2)c2ccccn2)cc1,-,-,-,-,-
C=CCn1c(SCC(=O)NC2CCCC2)nnc1-c1ccccn1,-,-,-,-,-
O=C(CSc1nc(=O)n(CCCN2CCOCC2)c2c1CCCC2)Nc1ccc(Cl)cc1,-,-,96,-,-
Cc1cccc(NC(=O)CC2SC(=O)N(c3ccccc3)C2=O)c1 (centres undefined),-,-,98,-,-
COc1ccc(CN2CCC(C)CC2)cc1OCc1ccccc1,-,-,-,-,-
O=C(COC(=O)c1ccc(O)cc1)Nc1cccc(S(=O)(=O)NC2=NCCCCC2)c1,-,-,-,-,-
